From ChEMBL document CHEMBL1139003, “Novel endotoxin-sequestering compounds with terephthalaldehyde-bis-guanylhydrazone scaffolds” (Bioorg Med Chem Lett, 2006) come the findings set out here.

One assay deals with Lipopolysaccharide (LPS). Nature of the assay: Binding affinity to lipid A moiety of LPS present in Gram negative bacteria by fluorescent probe method. The format is functional. An outline of the steps:
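Homogeneous, automated fluorescence displacement assay run in aqueous buffer. A fluorescent probe is bound to LPS and test ligand displaces it. ED50 is the ligand concentration that displaces 50% of the bound probe and is taken as relative binding affinity.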

The subject of a further assay is J774.A1. Nature of the assay: Inhibition of LPS-induced production of nitric oxide in murine J774.A1 cells. It counts as functional, cell-based, Mus musculus. The procedure, abridged: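 Murine J774 cells grown in medium containing fetal bovine serum are stimulated with LPS. Nitric oxide production is read as nitrite. IC50 is the concentration giving 50% inhibition of NO.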

Assay [1] is filed under the species Mus musculus. Nature of the assay: Decrease in lethality in D-galactosamine-sensitized mice challenged with LPS at 200 ng/mouse. The format is functional, organism-based. An outline of the steps: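 Mice primed with D-galactosamine receive graded doses of test compound and are challenged with a supralethal LPS dose of 200 ng/mouse. The endpoint is lethality.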

The species entered for assay [2] is Mus musculus. Nature of the assay: Decrease in lethality in D-galactosamine-sensitized mice challenged with LPS at 200 ng/mouse.

As usually defined, the IC50 is the concentration at which inhibition is half-maximal. Low values mean inhibition by little substance, high ones a need for much substance. In the assay on Lipopolysaccharide (LPS), `CCCCCOc1c(/C=N/N=C(N)N)ccc(/C=N/N=C(N)N)c1OCCCCC` returned an ED50 of 7.82 µM. Further, the IC50 with J774.A1 (Mus musculus, J774.A1) is 3.54 µM.
For the compound POLYMYXIN B [listing 1 of 2 here], the ED50 in the assay with Lipopolysaccharide (LPS) was 1.67 µM.
In turn, `C=CCOc1c(/C=N/NC(=N)N)ccc(/C=N/NC(=N)N)c1OCC=C` had an ED50 in the assay on Lipopolysaccharide (LPS) of 29.9 µM. For the same compound, the IC50 in the assay with J774.A1 (Mus musculus, J774.A1) was found to be 9.64 µM.
Regarding `CCCCCCCCOc1c(/C=N/N=C(N)N)ccc(/C=N/N=C(N)N)c1OCCCCCCCC`, the ED50 with Lipopolysaccharide (LPS) came to 39.5 µM. For the same compound, the IC50 with J774.A1 (Mus musculus, J774.A1) is 3.45 µM. The Activity result in the assay listed under Mus musculus [1] and in the assay filed under Mus musculus [2] was “Dose-dependent effect” in each case.
`CCCCCCCCCCCCCCOc1c(/C=N/N=C(N)N)ccc(/C=N/N=C(N)N)c1OCCCCCCCCCCCCCC` yielded an ED50 in the assay on Lipopolysaccharide (LPS) of over 500 µM. This compound yielded an IC50 in the assay with J774.A1 (Mus musculus, J774.A1) of 14.9 µM.
In the same order, the values of `CCCOc1c(/C=N/N=C(N)N)ccc(/C=N/N=C(N)N)c1OCCC` are 12.7 µM and 8.38 µM.
Take `COc1c(/C=N/N=C(N)N)ccc(/C=N/NC(=N)N)c1OC`: in the assay with Lipopolysaccharide (LPS), the ED50 was determined as 42.3 µM. The compound also registered an IC50 with J774.A1 (Mus musculus, J774.A1) of 28 µM.
`CCOc1c(/C=N/N=C(N)N)ccc(/C=N/N=C(N)N)c1OCC`: the ED50 with Lipopolysaccharide (LPS) was 22.8 µM. It took 4.56 µM to reach half-maximal inhibition with J774.A1 (Mus musculus, J774.A1) (IC50).
In the same order, the values of `CCCCCCOc1c(/C=N/N=C(N)N)ccc(/C=N/NC(=N)N)c1OCCCCCC` are 13.2 µM and 4.67 µM.
Taken in the same sequence, the figures for `N=C(N)N/N=C/c1ccc(/C=N/NC(=N)N)c(O)c1O` were 43.7 µM and 26.4 µM.
In the same order, the values of `N=C(N)N/N=C/c1ccc(/C=N/NC(=N)N)cc1` are 34.6 µM and 24.4 µM.
POLYMYXIN B [listing 2 of 2 here]: in the assay on J774.A1 (j774.a1), the IC50 worked out at 0.98 µM.
Compound `CCCCOc1c(/C=N/N=C(N)N)ccc(/C=N/NC(=N)N)c1OCCCC` came in with an ED50 in the assay with Lipopolysaccharide (LPS) of 9.44 µM. This compound had a half-inhibitory concentration (IC50) in the assay with J774.A1 (Mus musculus, J774.A1) of 4.15 µM.
